The values that follow come from ChEMBL document CHEMBL1221302, “Discovery of imidazo[1,2-b]pyridazine derivatives as IKKbeta inhibitors. Part 1: Hit-to-lead study and structure-activity relationship” (Bioorg Med Chem Lett, 2010).

The target of data set [1] is Glycogen synthase kinase-3 beta (Homo sapiens, UniProt P49841). The data set is described as follows: Inhibition of recombinant GSK3-beta after 15 mins. The essentials: (§1)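 Each recombinant kinase was assayed with ATP at its own Km.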
The target of data set [2] is T1, Inhibitor of nuclear factor kappa-B kinase subunit beta (Homo sapiens, UniProt O14920).
T1 sequence (O14920 whole entry): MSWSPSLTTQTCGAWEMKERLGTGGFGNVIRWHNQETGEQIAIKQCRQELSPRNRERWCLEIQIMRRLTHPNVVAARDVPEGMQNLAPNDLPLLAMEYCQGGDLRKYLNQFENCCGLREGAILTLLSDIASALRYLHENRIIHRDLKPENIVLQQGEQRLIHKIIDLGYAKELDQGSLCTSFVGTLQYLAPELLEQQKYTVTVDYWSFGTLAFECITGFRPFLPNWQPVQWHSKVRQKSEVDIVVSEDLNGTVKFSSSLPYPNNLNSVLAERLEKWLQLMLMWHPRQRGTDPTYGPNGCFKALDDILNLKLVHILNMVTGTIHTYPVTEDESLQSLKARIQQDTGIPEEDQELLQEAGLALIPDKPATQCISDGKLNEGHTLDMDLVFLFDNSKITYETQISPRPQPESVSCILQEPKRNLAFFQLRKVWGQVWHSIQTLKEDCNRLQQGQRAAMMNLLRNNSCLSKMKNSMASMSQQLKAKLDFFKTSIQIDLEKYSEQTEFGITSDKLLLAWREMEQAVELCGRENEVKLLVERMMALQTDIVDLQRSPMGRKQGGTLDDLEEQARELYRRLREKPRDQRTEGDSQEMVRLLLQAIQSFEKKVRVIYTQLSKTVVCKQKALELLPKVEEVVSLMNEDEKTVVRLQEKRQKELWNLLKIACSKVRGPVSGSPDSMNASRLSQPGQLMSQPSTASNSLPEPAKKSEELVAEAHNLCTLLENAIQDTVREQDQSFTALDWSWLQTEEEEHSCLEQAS
The data set is described as follows: Inhibition of purified His-tagged IKK-beta after 15 mins.

Data set [3] concerns the target Cyclin-dependent kinase 2 (Homo sapiens, UniProt P24941). Kind of data set: Inhibition of recombinant CDK2 after 15 mins.
Data set [4] has as its target T2, Inhibitor of nuclear factor kappa-B kinase subunit alpha (Homo sapiens, UniProt O15111).
T2 sequence (O15111 whole entry): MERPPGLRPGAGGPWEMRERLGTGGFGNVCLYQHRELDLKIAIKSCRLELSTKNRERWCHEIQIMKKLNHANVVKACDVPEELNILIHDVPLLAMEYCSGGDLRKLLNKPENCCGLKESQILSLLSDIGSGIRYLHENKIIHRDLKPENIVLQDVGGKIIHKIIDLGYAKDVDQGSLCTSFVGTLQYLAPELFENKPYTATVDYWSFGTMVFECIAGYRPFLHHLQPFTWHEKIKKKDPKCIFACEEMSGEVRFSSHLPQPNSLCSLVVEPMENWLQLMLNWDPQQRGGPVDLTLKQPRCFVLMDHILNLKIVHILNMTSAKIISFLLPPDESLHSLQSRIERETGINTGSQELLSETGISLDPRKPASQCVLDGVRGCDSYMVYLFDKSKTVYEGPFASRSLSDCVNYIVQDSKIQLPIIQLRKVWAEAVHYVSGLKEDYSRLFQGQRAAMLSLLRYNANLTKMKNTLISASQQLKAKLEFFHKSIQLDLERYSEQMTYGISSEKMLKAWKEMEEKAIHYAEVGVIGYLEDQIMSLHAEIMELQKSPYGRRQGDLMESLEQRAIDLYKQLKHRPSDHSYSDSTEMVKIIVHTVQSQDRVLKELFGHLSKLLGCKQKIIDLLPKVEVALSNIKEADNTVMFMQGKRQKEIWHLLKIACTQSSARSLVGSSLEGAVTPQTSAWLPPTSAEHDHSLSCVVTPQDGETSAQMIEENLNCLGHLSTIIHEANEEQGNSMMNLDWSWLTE
Kind of data set: Inhibition of recombinant IKKalpha after 15 mins.

Data set [5] has as its system THP-1. The data set is described as follows: Antiinflammatory activity in human THP1 cells assessed as inhibition of LPS-induced TNFalpha production after 4 hrs by ELISA. Particulars: THP-1, 4 h. Format: functional, cell-based. In a few lines:
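THP-1 cells primed 3–4 days with 100 nM calcitriol in RPMI-1640 containing 10% FBS, then cultured overnight without calcitriol. Resuspended in RPMI-1640 with 25 mM HEPES at 1.5×10^5 cells/mL. Compound and E. coli O111:B4 LPS added together, 4 h at 37 °C in 5% CO2. TNFα measured in the centrifuged supernatant by ELISA.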
On the technique in general: In an ELISA, binding on a coated surface is turned into a signal by an enzyme label.

Data set [6] has as its target Mitogen-activated protein kinase 10 (Homo sapiens, UniProt P53779). Kind of data set: Inhibition of recombinant JNK3 after 15 mins. In a few lines: as §1
Data set [7] in a line: Apparent permeability of the compound at pH 7.4 by PAMPA method. Format: ADME. (In general: In PAMPA a lipid-coated filter parts donor from acceptor wells.)
In data set [8] the target is Mitogen-activated protein kinase 14 (Homo sapiens, UniProt Q16539). The data set is described as follows: Inhibition of recombinant p38alpha after 15 mins. The essentials: as §1
Sequence of Mitogen-activated protein kinase 14 (Q16539 whole entry): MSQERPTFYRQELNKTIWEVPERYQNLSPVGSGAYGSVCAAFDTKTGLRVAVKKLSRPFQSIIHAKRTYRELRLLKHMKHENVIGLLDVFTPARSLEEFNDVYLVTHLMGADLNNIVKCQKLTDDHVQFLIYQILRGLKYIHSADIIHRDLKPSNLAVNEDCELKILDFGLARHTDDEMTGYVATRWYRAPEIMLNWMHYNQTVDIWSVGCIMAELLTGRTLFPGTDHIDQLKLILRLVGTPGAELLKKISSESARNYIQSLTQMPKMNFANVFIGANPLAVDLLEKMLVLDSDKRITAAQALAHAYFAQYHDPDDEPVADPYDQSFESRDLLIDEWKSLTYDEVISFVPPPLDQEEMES

Where only a bound is given, the exact number is not on record here.

Sequence of Mitogen-activated protein kinase 10 (P53779 whole entry): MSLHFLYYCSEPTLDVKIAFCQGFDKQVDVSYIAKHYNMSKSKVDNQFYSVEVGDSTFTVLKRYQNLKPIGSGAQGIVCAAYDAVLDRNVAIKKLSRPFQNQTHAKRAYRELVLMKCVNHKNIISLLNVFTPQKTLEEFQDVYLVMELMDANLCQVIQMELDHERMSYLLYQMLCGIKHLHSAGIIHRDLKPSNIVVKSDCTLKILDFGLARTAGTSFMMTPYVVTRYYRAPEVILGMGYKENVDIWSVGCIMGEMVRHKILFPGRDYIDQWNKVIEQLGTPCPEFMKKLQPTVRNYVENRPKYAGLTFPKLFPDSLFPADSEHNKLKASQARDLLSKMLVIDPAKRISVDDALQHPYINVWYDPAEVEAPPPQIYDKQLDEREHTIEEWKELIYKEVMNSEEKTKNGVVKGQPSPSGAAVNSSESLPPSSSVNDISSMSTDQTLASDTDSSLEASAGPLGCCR
Sequence of Glycogen synthase kinase-3 beta (P49841 whole entry): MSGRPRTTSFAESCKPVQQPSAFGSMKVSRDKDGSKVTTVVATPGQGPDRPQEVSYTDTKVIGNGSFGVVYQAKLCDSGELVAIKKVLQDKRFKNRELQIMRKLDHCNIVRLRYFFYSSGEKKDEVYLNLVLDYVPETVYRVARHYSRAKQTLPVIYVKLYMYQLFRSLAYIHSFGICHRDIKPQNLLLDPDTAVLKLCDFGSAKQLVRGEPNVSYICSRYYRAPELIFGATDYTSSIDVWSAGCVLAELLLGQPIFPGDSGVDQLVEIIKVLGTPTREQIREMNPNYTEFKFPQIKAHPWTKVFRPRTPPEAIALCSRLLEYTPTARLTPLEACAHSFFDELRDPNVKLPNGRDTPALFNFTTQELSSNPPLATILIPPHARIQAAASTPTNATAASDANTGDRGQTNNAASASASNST

As to `CN(C)CCNC(=O)c1ccc(-c2cnc3ccc(NCC4CC4)nn23)cc1`, the IC50 (in general, the concentration at which inhibition is half-maximal) in data set [1] was greater than 100 µM; in data set [2] it was 0.2 µM; in data set [3], greater than 100 µM; in data set [4], greater than 100 µM; in data set [5], 0.69 µM; in data set [6] it was greater than 100 µM. Further, in data set [8], the IC50 is greater than 100 µM. Besides, in data set [7], the Papp (in general, a coefficient for how fast a substance crosses the barrier) was greater than 50 ×10⁻⁶ cm/s.
